This note sets out measurements from ChEMBL document CHEMBL3875171, “[1,2]Oxazolo[5,4-e]isoindoles as promising tubulin polymerization inhibitors” (Eur J Med Chem, 2016).

The nature of series [1]: Cytotoxicity against human MP8 cells assessed as growth inhibition after 72 hrs by MTS assay. In kind it is functional, cell-based. Particulars: MP8, 72 h. The procedure, abridged: (§1)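 Log-phase cells seeded at 4500 cells/50 µL and grown 24 h, then exposed 72 h to 0.01-100 µM compound; vehicle controls 0.01% DMSO. MTS read-out at 490 nm, expressed as % of DMSO-treated cells. Eight replicates per condition, at least three independent repeats; IC50 read graphically from dose-response curves.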
On the technique in general: Tetrazolium assays rely on reduction of a dye to a coloured formazan, in cell work by metabolically active cells.

Series [2] can be described thus: Cytotoxicity against human STO cells assessed as growth inhibition after 72 hrs by MTS assay. In kind it is functional, cell-based. The procedure, abridged: as §1
The nature of series [3]: Cytotoxicity against human JR8 cells assessed as growth inhibition after 72 hrs by MTS assay. The series is classed as functional, cell-based. The following applies: JR8, 72 h. The procedure, abridged:
as §1

Series [4] can be described thus: Cytotoxicity against human MCF7 cells assessed as growth inhibition after 72 hrs by MTS assay. The series is classed as functional, cell-based. Particulars: MCF7, 72 h. An outline of the steps: as §1
The nature of series [5]: Cytotoxicity against human DU145 cells assessed as growth inhibition after 72 hrs by MTS assay. The series is classed as functional, cell-based. The following applies: DU-145, 72 h. The procedure, abridged: as §1
The nature of series [6]: Cytotoxicity against human MCF10A cells assessed as growth inhibition after 72 hrs by MTS assay. In kind it is toxicity, cell-based, MCF-10A. The procedure, abridged:
as §1

Series [7] in a line: Cytotoxicity against human M14 cells assessed as growth inhibition after 72 hrs by MTS assay. Particulars: M14, 72 h. In kind it is functional, cell-based. An outline of the steps:
as §1

The nature of series [8]: Cytotoxicity against human MDA-MB-231 cells assessed as growth inhibition after 72 hrs by MTS assay. In kind it is functional, cell-based. Particulars: MDA-MB-231, 72 h. An outline of the steps: as §1
Series [9] can be described thus: Cytotoxicity against human PC3 cells assessed as growth inhibition after 72 hrs by MTS assay. The series is classed as functional, cell-based. The following applies: PC-3, 72 h. An outline of the steps:
as §1

Series [10] can be described thus: Cytotoxicity against human WI38 cells assessed as growth inhibition after 72 hrs by MTS assay. In kind it is toxicity, cell-based, WI-38. The procedure, abridged: as §1
Series [11] can be described thus: Cell cycle arrest in human STO cells assessed as mitotic cells at antiproliferative IC50 after 72 hrs by fluorescence microscopic analysis relative to control. The series is classed as functional.
The test system of series [12] is STO. Nature of the series: Inhibition of alpha-tubulin polymerization in human STO cells assessed as increase in ratio of soluble to polymerized tubulin fraction at 2 nM after 24 hrs by western blot analysis. In kind it is cell-based. (A western blot detects proteins with antibodies after separation by electrophoresis.)
A short description of series [13]: Cell cycle arrest in human MP8 cells assessed as mitotic cells at antiproliferative IC50 after 72 hrs by fluorescence microscopic analysis relative to control. The series is classed as functional.
For series [14], the system named is STO. Nature of the series: Cell cycle arrest in human STO cells assessed as accumulation at G2/M phase at antiproliferative IC50 after 48 to 72 hrs by propidium iodide staining based flow cytometry. The series is classed as functional. An outline of the steps:
(§2)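 STO or MP8 cells exposed 48 and 72 h to compound at IC50 or IC80 (72-h MTS values), controls 1% DMSO. Adherent plus floating cells fixed in 70% ethanol, stained 30 min at 4°C with propidium iodide 50 µg/mL, RNase, 0.05% NP-40 in PBS. ≥30000 events per flow cytometry sample; Modfit model for G1/S/G2/M percentages; mean of three independent experiments.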
On the technique in general: Flow cytometry measures light scatter and fluorescence of single cells or particles in a stream.

Series [15] relates to MP8. The series can be described thus: Cell cycle arrest in human MP8 cells assessed as accumulation at G2/M phase at antiproliferative IC50 after 48 to 72 hrs by propidium iodide staining based flow cytometry. In kind it is functional. An outline of the steps: as §2
Series [16] deals with MP8. Nature of the series: Inhibition of alpha-tubulin polymerization in human MP8 cells assessed as increase in ratio of soluble to polymerized tubulin fraction at 13 nM after 24 hrs by western blot analysis. In kind it is cell-based.

As usually defined, the IC50 is the point on the concentration scale where inhibition reaches its midpoint.

Each structure is given as a SMILES string. Calls of active or inactive are those of the source. The calls are words filed in the database; no cut-off is given here.

For `COc1ccc(Cn2cc3c(c2)-c2oncc2CC3)cc1`, the IC50 in series [1] is above 100 µM; in [2], above 100 µM; in [3] it was 9.15 µM; in series [4], 7.89 µM; in series [5], 15.2 µM; in series [7], 12.5 µM. In addition, the IC50 in [8] was 15.6 µM; in series [9] it was 18.6 µM. For the same compound, the 50% inhibitory concentration (IC50) at 72 h in [6] and in [10] was above 100 µM in each case.

Turning to `CCC1=C[C@@H]2CN(C1)Cc1c([nH]c3ccccc13)[C@@](C(=O)OC)(c1cc3c(cc1OC)N(C)[C@H]1[C@@](O)(C(=O)OC)[C@H](OC(C)=O)[C@]4(CC)C=CCN5CC[C@]31[C@@H]54)C2` [VINORELBINE], the Activity in series [11] and in series [13] was 35 - 70% in each case. The inhibition result in [12] and in [16] was “Active” each time. Moreover, the result in [14] and in series [15] was Active.

Turning to `COc1cccc(Cn2cc3c(c2)-c2oncc2CC3)c1`, the IC50 in [1] stood at 0.51 µM; in series [2] it was 0.46 µM; in series [3], 0.96 µM; in series [4], 1.17 µM; in [5], 1.37 µM; in series [7], 1.02 µM. Moreover, the IC50 in series [8] was 0.85 µM; in series [9] it was 0.96 µM. Moreover, the IC50 at 72 h in [6] and in [10] was above 100 µM each time.

As to `COc1ccc(OC)c(Cn2cc3c(c2)-c2oncc2CC3)c1`, the IC50 in series [1] is above 100 µM; in [2], above 100 µM; in series [3], 19.2 µM; in series [4], 15.2 µM; in series [5] it was 19.5 µM; in [7], 16.8 µM. Further, the figures for the IC50 in series [8] and in series [9] were 19.6 µM and 23.7 µM, respectively. The IC50 at 72 h in series [6] and in series [10] was above 100 µM throughout.

For `COc1ccccc1Cn1cc2c(c1)-c1oncc1CC2`, the IC50 in [1] amounted to 1.52 µM; in [2] it was 0.79 µM; in series [3] it was 16.2 µM; in series [4] it was 19.4 µM; in series [5] it was 17.5 µM; in [7], 20.5 µM. Also, the IC50 in [8] was 14.4 µM; in [9] it was 18.6 µM. The IC50 at 72 h in series [6] and in [10] was above 100 µM each time.

Take `COc1ccc(Cn2cc3c(c2)-c2oncc2CC3)cc1OC`: the concentration for half-maximal inhibition (IC50) came out at 0.51 µM in series [1]; 0.64 µM in series [2]; 0.85 µM in series [3]; 1.03 µM in series [4]; 0.87 µM in series [5]; 0.96 µM in [7]. Also, the IC50 came to 0.88 µM in series [8] and 0.79 µM in series [9]. Besides, the IC50 at 72 h in series [6] and in [10] was above 100 µM each time.

With `c1ccc(Cn2cc3c(c2)-c2oncc2CC3)cc1`, the IC50 came out at 0.69 µM in [1]; 0.79 µM in series [2]; 5.14 µM in series [3]; 11.3 µM in series [4]; 15.2 µM in series [5]; 6.88 µM in series [7]. For the same compound, the values for the concentration for half-maximal inhibition (IC50) in series [8] and in [9] were 19.6 µM and 13.5 µM, respectively. For the same compound, the IC50 at 72 h in series [6] and in series [10] was above 100 µM each time.

As to `CC(=O)O[C@H]1C(=O)[C@@]2(C)[C@H]([C@H](OC(=O)c3ccccc3)[C@]3(O)C[C@H](OC(=O)[C@H](O)[C@@H](NC(=O)c4ccccc4)c4ccccc4)C(C)=C1C3(C)C)[C@]1(OC(C)=O)CO[C@@H]1C[C@@H]2O` [PACLITAXEL], the Activity in [11] and in series [13] was 35 - 70% each time. Further, the result in [14] and in series [15] was Active.
